# Source: the array DNA melting data of Ke et al. (doi:10.1101/2024.01.08.574731)
# Assays:
# [1] = folding enthalpy; higher = less favourable; fluorescence melt of hairpins on a sequencing array, two-state fit; settings: sodium 0.088 M
# Outline: (§1)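 With Cy3 and quencher oligos annealed, library hairpins on a sequenced MiSeq flow cell were imaged for Cy3 fluorescence in 50 mM Na-HEPES pH 8.0, 25 mM NaCl, in 2.5 °C steps up to 60 °C. Melting temperature and folding enthalpy were derived from bootstrapped two-state fits of signals normalised to pre-quench Cy3 and to control constructs. Four replicates were combined by inverse variance, with fitted temperatures raised by 9.35 °C to match UV melts.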
# [2] = melting temperature; fluorescence melt of hairpins on a sequencing array, two-state fit, raised by 9.35 °C to match UV melts; settings: sodium 0.088 M
# Outline: as §1
Sequence,folding enthalpy [1] [kcal/mol],Tm [2] [°C]
GTCCACGAAAGTGCCGAC ((((((....)))..))),-12.8,31.5
GCCAGGCGAAAGCGAGGC (((..((....))..))),-21.1,59.4
GATCCGTGACGGATC ((((((...)))))),-38.3,59.9
GCTTAACGAAAGTTAGC (((.(((....)))))),-21.7,44.9
GATATACGAAAGTAATC (((.(((....)))))),-9.45,23.8
GAGGCTGGAAACAGCTTC ((.((((....)))).)),-19.8,49
CGGTCGGAAACGACACCG ((((((....)))..))),-11,38
GTTGTAGAAATACAAC ((((((....)))))),-32.4,47.5
GTCAGCCGAAAGGCGAC (((.(((....)))))),-15,61.5
GAGTCCGAAAGGAAGCTC ((((((....)))..))),-17.6,37.4
GAGTGTGGAAACACGCTC (((.(((....))).))),-26.9,54.5
GTTCGCGAAAGCGAAAC ((((((....))).))),-12.6,55.3
GTTATTGCGAAAGCAAAC (((..(((....)))))),-10.3,29.1
GCCCGGCGAAAGCACGGC (((..((....))..))),-13.3,57.1
GCAGTCGAAAGACATTGC ((((((....)))..))),-17.1,38.1
GCATTGCGAAAGCATAGC ((..(((....)))..)),-19,48.8
GGGGCAGGAAACCGCCCC (((((.(....).))))),-30.3,63.8
GATCTCGAGTGAGATC ((((((....)))))),-35.7,51.8
GGTTTAGGAAACCAAACC (((((.(....).))))),-22.9,37
GGTGGACCGAAAGGTACC (((..(((....)))))),-13.4,45
GGGCAAGAAATTGCCC ((((((....)))))),-33.9,63.6
GCCATGCGAAAGCAGAGC ((..(((....)))..)),-17.9,44.6
GCCCAGCGAAAGCAGCGC ((.(.((....)).).)),-13.9,46.5

Sequence,folding enthalpy [1] [kcal/mol],Tm [2] [°C]
GGGAGGACGAAAGTCCCC (((..(((....)))))),-11.6,53.1
GCTCGCCGAAAGGCCAGC (((.(((....))).))),-18.1,50.5
GAGGTAGAAATACCTC ((((((....)))))),-33.5,50.2
GCTTAGCGAAAGCACAGC (((..((....))..))),-15.8,38.6
GATCAGAAAACTGATC ((((((....)))))),-29.2,43.6
GTGACGGGAAACCACCAC (((..((....))..))),-15.7,27.4
GCTGCACGAAAGTGTAGC (((.(((....))).))),-43.9,65
GCGAGCGAAAGCTCCGC ((((((....))).))),-18.2,65.4
GCACGAGGAAACTTGTGC ((((.((....)).)))),-43.5,54.5
GCACAGCGAAAGCGGAGC ((.(.((....)).).)),-25.9,61.6
GACGACGAAAGTCTGTC ((((((....))).))),-24.4,51.4
GATCGACCCCTCGATC ((((((....)))))),-47.5,51.7
GCCAAGCGAAAGCTAAGC ((..(((....)))..)),-14.4,37.6
GGTGCTACGAAAGTAACC (((..(((....)))))),-13.5,29.1
GAAGAGACGAAAGTCTTC (((..(((....)))))),-9.13,30.6
GATCGTCTTTACGATC ((((((....)))))),-34.3,55.2
GCCCAGCGAAAGCTTGGC (((.(((....))).))),-53,54.9
GTCACGGGAAACCACGAC (((..((....))..))),-23.6,34.9
GCCATAGAAATATGGC ((((((....)))))),-36.4,53.5
GATCGCTAATGCGATC ((((((....)))))),-31.4,67.1
GTCAAAGGAAACTTTGGC (.(((((....))))).),-29.9,44.5
GGTACACGAAAGTGGACC (((.(((....))).))),-38.2,67.2
GAGCACCGAAAGGTCCTC (((.(((....))).))),-22.2,40.8

Sequence,folding enthalpy [1] [kcal/mol],Tm [2] [°C]
GATCTGGTGACAGATC ((((((....)))))),-40.8,56.4
CGCACGGAAACGTTGGCG ((((((....)))..))),-37.8,45.4
GTCGCCGAAAGGCGCGAC ((((((....)))..))),-11.3,58.4
GTTAAAGCGAAAGCTAAC (((..(((....)))))),-10.3,35.6
GCATGCGAAAGCATATGC ((((((....)))..))),-20.1,50.1
CGGGAGAAATCCCG (((((....))))),-25.9,57.1
GCGCTGCGAAAGCATGGC ((..(((....)))..)),-19.4,43.6
GCATACGAAAGTACTTGC ((((((....)))..))),-11.7,30.8
GGTGCCGAAAGGCTAACC ((((((....)))..))),-15.3,50.7
GCCTCAGGAAACCAAGGC ((((..(....)..)))),-28.6,33.2
GGCCTCGAAAGAGTAGCC ((((((....)))..))),-25.9,49.2
GGGTCGACGAAAGTCCCC (((..(((....)))))),-17.7,38.7
GTGGAGGGAAACCTCTGC (..((((....))))..),-19.2,37.6
GCTAGCGCGAAAGCGAGC (((..(((....)))))),-12.9,44.9
GGTCAGTCGAAAGACACC (((..(((....)))))),-13.3,32.9
GAAACTGGAAACGGTTTC (((((.(....).))))),-34.5,44.5
GGTAGCGAAAGCTTAACC ((((((....)))..))),-16.7,38.1
GTCTAAGGAAACCTAGAC (((((.(....).))))),-25.8,34.3
GCGCTTCGAAAGAACGC (((.(((....)))))),-32.9,53.1
GATCCGTTCGCGGATC ((((((....)))))),-50.4,61.3
GAAAAGACGAAAGTCTTC (((..(((....)))))),-11.8,35.6
GGCACAGCGAAAGCTGCC (((..(((....)))))),-12.3,48.3
GCTGCCGGAAACGGTAGC (((.(((....))).))),-39.9,64
